A selection: hits, their analogues and other compounds. The true share with any hit is near 2%.
DNA FID counter = fluorescent intercalator displacement, NS3 helicase counter-screen; AID 1845; DNA fluorescent intercalator displacement, fluorescence; inhibition, % at 7.9 µM; hit rate 0.17% among 290,000; in the data active = inhibition above about 37%;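 note: 0% = vehicle and 100% = reference compound; higher means more ethidium bromide displaced from hairpin DNA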
NS3 helicase inh = blocks Hepatitis C virus NS3 helicase unwinding | NS3 helicase DNA unwinding, Cy5 molecular beacon fluorescence | inhibition, % at 10.9 µM | hit rate 0.56% among 290,000;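 active = inhibition above the mean of all tested compounds plus 3 SD, set per campaign, cut at about 35% in these data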;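 note: 0% = DMSO wells and 100% = thioflavine S control wells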
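System: HCV NS3 helicase fragment; control set: DMSO and thioflavine S; technique: Cy5 fluorescence at 0 and 60 min, beacon hairpin quenching; reagent: beacon DNA duplex substrate plus ATP; replicates: singlicate; schedule: 1 h reaction at 25 °C, ATP-initiated; medium: MOPS buffer pH 6.5 with MgCl2, DTT, Tween20, BSA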
HCV core dimer = HCV core protein dimerization inhibition; TR-FRET GST/Flag-core106 dimerization, 1536-well; inhibition, % at 5 µM; hit rate 0.33% among 300,000; AID 1899;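 active = inhibition above the mean of all tested compounds plus 3 SD, set per screening campaign, cut at about 45% in these data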
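Assay system: tagged HCV core106 pair (GST and Flag); medium: KF-containing HEPES buffer, pH 7.45, DTT, CHAPS, BSA; also added: Eu donor and XL665 acceptor anti-tag antibodies; dosing: 5 µM single dose; timing: compound-protein-antibody incubation 4 h at 22.5 °C; signal: TR-FRET 671 and 617 nm emission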
PABP FP inh = blocks human PABP binding to poly(A) RNA. fluorescence polarization. hit rate 1% among 290,000. AID 2014. inhibition, % at 35 µM;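 note: calls also rest on retests at 20 µM and on dose response follow-up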
MLLE-PAM2 inh = blocks PAM2 peptide binding to the PABP1 MLLE domain. inhibition, % at 20 µM. P11940. GST-MLLE / FITC-PAM2 fluorescence polarization. hit rate 0.36% among 360,000. AID 588489; in the data active = inhibition above about 35%, passing the limit was not always enough;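 note: plate controls were DMSO wells with GST-MLLE for no effect and wells lacking GST-MLLE protein for full effect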
eIF4H FP inh = inhibitors of RNA binding by human eIF4H; hit rate 0.94% among 290,000; inhibition, % at 35 µM; AID 2012; eIF4H fluorescence polarization binding assay;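 note: calls also rest on retests at 20 µM and on dose response follow-up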
The depositor's hits bear a star; ? = inconclusive; / = no result given; + = active, no number. Unless noted, the rule behind the calls is not given here.

SMILES	DNA FID counter	NS3 helicase inh	HCV core dimer	PABP FP inh	MLLE-PAM2 inh	eIF4H FP inh
COc1ccc(CC2=CC(=O)c3ccccc3C2=O)cc1	0.5	1.8	-9.3	12.8	30.9	16.6
COCCOC(=O)c1c(C)oc2ccc(OCc3cc(C(=O)OC)oc3C)cc12	-19.6	-13.2	7.0	1.2	-4.3	-5.7
COC(=O)COc1ccc2c(=O)c(-c3ccccc3OC)coc2c1	-10.6	-4.2	2.3	42.6	-8.3	-2.9
COc1cc(/C=C/C(=O)Nc2nnc(C(C)(C)C)s2)cc(OC)c1OC	-21.8	1.5	-10.8	-5.7	41.3*	-12.7
CCCC(=O)N1CCC1(C)C(=O)Nc1ccc2c(c1)OCCO2 (stereo unspecified)	/	/	/	/	-0.7	/
CC=CCn1c(SCc2ccccc2)nc2c1c(=O)[nH]c(=O)n2C	/	/	/	/	42.5*	/
O=C(NC(=S)Nc1ccc(N2CCOCC2)cc1)c1ccccc1	-1.9	-6.1	0.6	8.2	19.7	2.4
COc1ccc(C(=O)NC(=S)Nc2nc(C)c(C(=O)N(C)C)s2)cc1	-20.3	4.6	0.0	15.5	44.5*	6.4
COc1ccc2oc(=O)c(C(=O)OCc3ccccc3)cc2c1	-18.6	-17.7	2.6	6.6	43.4*	-3.6
CN1CCN(CC(=O)Nc2nc(-c3ccccc3)cs2)CC1	13.7	7.0	-4.3	-5.4	-2.2	0.3
COCCn1nnnc1CN(Cc1cc2cc(OC)c(OC)cc2[nH]c1=O)C1CCCC1	-4.8	10.9	2.5	84.9*	4.6	51.3*
O=C(O)c1cccc(-c2ccc3c(c2)OCO3)c1	-0.5	-1.7	10.5	-9.2	3.0	-10.9
O=C(N/N=C\c1ccco1)c1cncc(Br)c1	-5.4	12.5	1.1	-10.7	/	44.4
CCCS(=O)(=O)NC(=O)C1(C)CCN(C(=O)COc2ccccc2)C1 (stereo unspecified)	/	/	/	/	0.4	/
Cc1ccc(NC(=O)CCCN2C(=O)/C(=C/C=C/c3ccccc3)SC2=S)cc1	-13.3	19.1	56.9*	7.9	-2.8	-4.6
O=C(CN1CCN(Cc2ccccc2)CC1)N/N=C\C=C/c1ccco1	-8.4	-4.9	-5.2	2.5*	-8.8	?
O=C(COC(=O)/C=C/c1ccc(Br)o1)Nc1ccc2[nH]c(=O)[nH]c2c1	/	/	89.9*	/	-10.1	/
Cc1cccc(N2CCN(S(=O)(=O)c3cc(-c4cc(C)no4)ccc3C)CC2C)c1 (stereo unspecified)	-30.2	-13.5	11.1	1.1	3.9	15.1
O=c1[nH]c2cc3c(cc2cc1C(c1nnnn1Cc1ccccc1)N1CCCCCC1)OCCO3 (stereo unspecified)	-3.7	-22.7	3.7	123.7*	-14.2	129.9
O=C(CCc1ccc(S(=O)(=O)NCc2ccccc2)cc1)NCC1CCCO1 (stereo unspecified)	-8.0	-0.7	-2.8	-10.2	-0.2	-9.3
CCOC(=O)C1=C(C)Nc2sc(C(=O)c3ccc(C)cc3)c(N)c2C1c1ccc(C(=O)OC)cc1 (stereo unspecified)	-11.2	10.3	4.6	+	9.6	86.6
CCCCCCn1c(=O)n2n(c1=O)C[C@]1(OC(=O)NCc3ccco3)CN(S(=O)(=O)c3ccc(C)cc3)C[C@]1(O)C2	/	/	/	/	-0.1	/
COc1ccc(-c2nc(NCCCN(C)C)c3ccccc3n2)cc1	78.7*	28.3	7.3	12.2	8.4	-9.0
COC(=O)c1ccc(OC(=O)c2ccc(OC)cc2)c(OC)c1	-19.2	0.5	-0.3	6.3*	15.9	53.0*
Cc1cc2[nH]c3c(c[n+](C)c4ccccc34)c2cc1C	64.5*	27.3	1.2	38.6	-146.6	47.8
SMILES	DNA FID counter	NS3 helicase inh	HCV core dimer	PABP FP inh	MLLE-PAM2 inh	eIF4H FP inh
Cc1[nH]c2ccc(C(=O)OC(C)C(=O)NC3(C#N)CCCCC3)cc2c1C (stereo unspecified)	/	/	1.6	/	-14.5	/
S=c1nc[nH]c2c1ncn2C1CCCO1 (stereo unspecified)	-6.7	-0.8	-6.4	-3.7	40.0*	2.2
O=C(NCc1ccco1)c1cc2ccc(O)cc2oc1=O	4.4	10.4	5.3	36.9*	-7.2	?
Cc1cc(C)c2c(N)c(C(=O)NC3CCCC3)sc2n1	-3.0	-10.1	-6.2	77.1*	16.3	+
Cc1ccc(C)c(S(=O)(=O)Nc2ccc(O)c(Sc3ncn[nH]3)c2)c1	-4.2	6.4	-2.2	55.2*	17.8	79.2*
O=C(Nc1cccc(S(=O)(=O)NC2=NCCC2)c1)c1cc(-c2ccco2)nc2ccccc12	-23.2	44.8*	76.0*	67.5*	-27.6	89.5*
COc1ccccc1NC(=O)CSc1nccc(-c2ccco2)n1	/	/	/	/	-2.9	/
CO/N=C/NC(=O)c1c(OC)ccnc1Oc1ccc(F)cc1	71.1*	9.6	-2.8	-2.4	-2.7	5.7
COc1cccc(C2C(C#N)=C(N)Oc3cc(C)n(Cc4ccco4)c(=O)c32)c1 (stereo unspecified)	-7.6	12.8	0.8	82.9*	-49.0	51.2*
COc1ccc2nc(-c3ccco3)c(-c3ccco3)nc2c1	-16.9	28.6	40.2	86.8*	39.6*	98.4*
CCCCCCCn1ccc(=N)cc1	0.5	-0.6	2.2	50.0*	-126.9	0.6*
CC(=O)Oc1ccc(N2C(=O)C3C(C2=O)C(C(=O)c2ccc(Cl)cc2)N2CCCC32)cc1 (stereo unspecified)	-22.6	26.5	8.2	16.0	6.5	26.1
O=C(C[n+]1cc(Br)cc2ccccc21)c1ccc(Br)cc1	2.4	-5.0	25.7	23.3*	-33.3	81.1

Screening results from PubChem.
